# Results from different studies.
# Protocols differ between the studies behind these lines.
SMILES,system,conditions,measurement,result
CCOCC(=O)N1CCC[C@H](C(=O)NCc2nc(-c3ccc(C#N)nc3)cs2)C1,"male Sprague-Dawley rat, plasma","oral, 3 mg/kg",AUC,21 µM·h
C=C(CC(=O)OCOC(=O)OC(C)C)C(=O)OCOC(=O)OC(C)C,PAMPA,"10 µM, 4 h, pH 7.4",Papp,> 10 ×10⁻⁶ cm/s
NCCOCC(=O)N1CCC[C@H](C(=O)NCc2nc(-c3ccc(C(F)(F)F)cc3)cs2)C1,"male Sprague-Dawley rat, plasma","oral, 3 mg/kg",AUC,0.071 µM·h
C=C(CC(=O)OCc1oc(=O)oc1C)C(=O)O,PAMPA,"10 µM, 4 h",Papp,~15 ×10⁻⁶ cm/s
COc1nc(-c2cccc(-c3ccccc3)c2C)ccc1CNCCNC(=O)CCCCCCCCCCC(=O)N1CCN(CCNC(=O)c2cc3c(=O)n4cccc(C)c4nc3n(CCc3cccs3)c2=N)CC1,"male Sprague-Dawley rat, plasma","intraperitoneal, 4 mg/kg",AUC(0-t),2440 ng·h/mL
CCOCC(=O)N1CCC[C@H](C(=O)NCc2nc(-c3ccc(C)nc3)cs2)C1,"male Sprague-Dawley rat, plasma","oral, 3 mg/kg",AUC,32 µM·h
CN(C)C(=O)c1cc2cnc(Nc3ccc(N4CCNCC4)cn3)nc2n1C1CCCC1,"male Sprague-Dawley rat, plasma","intraperitoneal, 100 mg/kg",AUC,12200 ng·h/mL
Cc1c(S(=O)(=O)N2CCn3nccc3C2)cc(C(=O)NCc2c(F)ccnc2N2CCCC2)n1C,PAMPA,,Papp,16.8 ×10⁻⁶ cm/s
C[C@H]1Oc2cc(cnc2N)-c2c(nn(C)c2C#N)CN(C)C(=O)c2ccc(F)cc21,"male Sprague-Dawley rat, plasma","oral, 5 mg/kg, single dose",AUC(0-inf),1870 ng·h/mL
